Results pooled from the literature.
Lines come from different studies, so protocols differ.
Target: Inhibitor of nuclear factor kappa-B kinase subunit alpha (CHUK, Homo sapiens, UniProt O15111)
Sequence (O15111 1-745, as in one of the studies): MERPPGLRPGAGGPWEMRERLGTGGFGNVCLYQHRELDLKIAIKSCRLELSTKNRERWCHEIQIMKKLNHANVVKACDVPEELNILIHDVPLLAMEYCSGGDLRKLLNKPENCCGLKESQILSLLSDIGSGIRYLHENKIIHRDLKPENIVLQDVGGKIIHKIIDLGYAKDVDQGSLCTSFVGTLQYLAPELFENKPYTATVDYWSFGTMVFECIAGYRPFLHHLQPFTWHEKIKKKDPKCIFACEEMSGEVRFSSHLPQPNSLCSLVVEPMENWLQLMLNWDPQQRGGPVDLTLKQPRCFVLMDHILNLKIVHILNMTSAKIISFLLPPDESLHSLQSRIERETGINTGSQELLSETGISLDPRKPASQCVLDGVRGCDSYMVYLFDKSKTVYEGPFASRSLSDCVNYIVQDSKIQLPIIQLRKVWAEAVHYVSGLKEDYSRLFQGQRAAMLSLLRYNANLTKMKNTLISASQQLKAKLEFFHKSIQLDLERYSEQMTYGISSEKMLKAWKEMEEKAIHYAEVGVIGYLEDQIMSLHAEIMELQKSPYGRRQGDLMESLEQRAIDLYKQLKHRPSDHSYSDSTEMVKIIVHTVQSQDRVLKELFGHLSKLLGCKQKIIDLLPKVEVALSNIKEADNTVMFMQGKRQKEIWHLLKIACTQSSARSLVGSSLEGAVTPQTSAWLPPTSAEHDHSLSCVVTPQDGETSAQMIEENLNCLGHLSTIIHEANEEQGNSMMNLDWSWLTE

CCCCNc1ncc2c(-c3ccc(F)cc3)nn(C[C@H]3CC[C@H](N)CC3)c2n1 — inhibition (target engagement in cells; inhibitor; chemoproteomics; 20 mM): 4.9%
CNCc1ccc(-c2cc(-c3nc(-c4ccc(S(=O)(=O)C(C)C)cc4)cnc3N)on2)cc1 — inhibition (enzyme activity; inhibitor; 2 µM): 36%
C#Cc1cccc(Nc2ncnc3cc(OCCOC)c(OCCOC)cc23)c1 — remaining signal (cell-free assay; 0.5 µM): 94.2%
Cc1c(C(=O)O)cc(-c2ccc(C3CCNCC3)cc2)c2ccc(-c3ccc(C(F)(F)F)cc3)cc12 — remaining binding (cell-free assay; competition with immobilised ligand; 1 µM): 98%
Cc1ccc(C(=O)NCc2ccsc2)cc1C#Cc1cn(C(C)C)c2ncnc(N)c12 — activity vs control (enzyme activity; inhibitor; 1 µM): 102%
O=C(NCc1ncc(C(F)(F)F)cc1Cl)c1ccc2c(c1)C1(CCS(=O)(=O)CC1)[C@H](C1CC1)N2S(=O)(=O)c1ccc(F)cc1 — remaining binding (cell-free assay; competition with immobilised ligand; 1 µM): 77%
Cc1ccc(C(=O)Nc2ccc(CN3CCN(C)CC3)c(C(F)(F)F)c2)cc1C#Cc1cnc2cccnn12 — remaining activity (enzyme activity; inhibitor; 23.5 nM): 19%
CNC(=O)c1cc(Oc2ccc(NC(=O)Nc3ccc(Cl)c(C(F)(F)F)c3)cc2)ccn1 — inhibition (enzyme activity; inhibitor; 0.3 µM): -10%
CC(C)(C)c1nc(-c2cccc(NS(=O)(=O)c3c(F)cccc3F)c2F)c(-c2ccnc(N)n2)s1 — remaining activity (enzyme activity; inhibitor; radiometric; 1 µM): 97%
CCN(CC)CCNC(=O)c1c(C)[nH]c(/C=C2\C(=O)Nc3ccc(F)cc32)c1C — inhibition (enzyme activity; inhibitor; 10 µM): 52%
COc1cc(Cl)c(C(=O)N[C@@H](CN[C@H]2CC[C@@H](N)CC2)Cc2ccc(C#N)cc2)cc1-c1ccc(CN[C@H](C)c2ccc(C)cc2)o1 — remaining activity (enzyme activity; inhibitor; 1 µM): 95%
CC(C)(O)[C@H]1CC[C@H](Nc2ccc3ncc(-c4cccc(C(F)(F)F)c4)n3n2)CC1 — remaining activity (enzyme activity; inhibitor; 1 µM): 83.6%
Cc1ccc(NC(=O)c2ccc(CN3CCN(C)CC3)cc2)cc1Nc1nc(-c2cccnc2)cs1 — remaining signal (cell-free assay; 0.5 µM): 96.2%
CC(=O)C1=C(C)N(c2cccc(C(F)(F)F)c2)C(=O)N[C@@H]1c1ccc(C#N)nc1 — remaining binding (cell-free assay; competition with immobilised ligand; 1 µM): 100%
CCCOc1ccc(OC)c(F)c1C(=O)c1ccc(C(=O)N[C@@H]2CNC[C@H]2NC(=O)c2ccc3[nH]ncc3c2)cc1 — remaining activity (enzyme activity; inhibitor; 10 µM): 83%
CN(C)C(=O)Cn1cc(-c2nc(C3(c4ccc(-c5cnc(N)nc5)cc4)CC3)no2)cn1 — remaining binding (cell-free assay; competition with immobilised ligand; 1 µM): 100%
CSc1nc(C)c(-c2ccnc(Nc3ccc(N4CCOCC4)cc3)c2)[nH]1 — inhibition (enzyme activity; inhibitor; 10 µM): 48.8%
CC(=O)N1CCC(c2ccc(C(=O)NC3=NCCN3)cc2C(F)(F)F)CC1 — remaining binding (cell-free assay; competition with immobilised ligand; 1 µM): 90%
O=C1Nc2ccc(Cl)cc2C1=Cc1cc(Cl)c(O)c(Cl)c1 — remaining signal (cell-free assay; 0.5 µM): 97%
CN([C@@H]1CCc2c(CC(=O)O)c3ccccc3n2C1)S(=O)(=O)c1ccc(F)cc1 — remaining binding (cell-free assay; competition with immobilised ligand; 1 µM): 100%
CCCS(=O)(=O)Nc1ccc(F)c(C(=O)c2c[nH]c3ncc(-c4ccc(Cl)cc4)cc23)c1F — inhibition (enzyme activity; inhibitor; 1 µM): < 10%
C[C@H](NC(=O)c1cnc2n1[C@](C)(Cc1ccc(C#N)cc1)C(=O)N2c1cc(Cl)c(F)c(Cl)c1)C(=O)NC1(c2ccccn2)CC1 — remaining binding (cell-free assay; competition with immobilised ligand; 1 µM): 100%
Cc1sc(C(=O)NC2COC2)cc1-n1cc(NC(=O)Nc2c(F)cccc2Cl)cn1 — remaining activity (enzyme activity; inhibitor; 10 µM): 101%
